From ChEMBL document CHEMBL1275351, “Novel spirotetracyclic zwitterionic dual H(1)/5-HT(2A) receptor antagonists for the treatment of sleep disorders” (J Med Chem, 2010)

What was measured:
Cytochrome P450 2C9 = Cytochrome P450 2C9 (Homo sapiens, UniProt P11712); experiment: Inhibition of human CYP2C9 transfected in bactosome expression system by spectrofluorimetry; format: ADME
How it was run: (§1)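 Recombinant human CYP Bactosomes (0.1 mg/mL) in 50 mM phosphate buffer, pH 7.4. Compound at 0.1-10 μM was preincubated with fluorogenic substrate for 10 min at 37 °C, and the reaction was started with an NADPH regenerating system. Metabolite fluorescence was followed for 10 min. Substrates: 1A2 ethoxyresorufin 0.5 μM; 2C9 FCA 50 μM; 2C19 BMC 10 μM; 2D6 MMC 10 μM; 3A4 DEF 1 μM or 7-BQ 25 μM. Run in triplicate.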

Rattus norvegicus [1] = experiment: Hypnotic activity in Sprague-Dawley rat assessed as non-rapid eye movement sleep at 10 mg/kg, po administered during active phase; format: functional
How it was run: (§2)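 Male Sprague-Dawley rats (275-300 g) carried implanted telemetric EEG/EMG transmitters and were used 3 weeks after surgery. Oral dosing (2 mL/kg) was given 6 h after lights off (CT18) in a randomized crossover versus vehicle. Recording ran for 5 h in 10 s epochs scored by FFT. n = 8, mean ± SEM; one-way ANOVA with Dunnett's test.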

[2] = Plasma concentration at Tmax in Sprague-Dawley rat hypnotic model at 3 mg/kg, po administered during active phase; format: ADME, organism-based; set-up: dose 3 mg/kg, route oral
[3] = Cmax in Sprague-Dawley rat hypnotic model at 3 mg/kg, po administered during active phase measured after 2 hrs; format: ADME, organism-based; set-up: dose 3 mg/kg, route oral; conditions: in vivo
[4] = Plasma concentration at Tmax in Sprague-Dawley rat hypnotic model at 1 mg/kg, po administered during active phase; format: ADME, organism-based; set-up: dose 1 mg/kg, route oral
[5] = Blood clearance in Sprague-Dawley rat at 1 mg/kg, iv and 3 mg/kg, po; format: ADME, organism-based; conditions: whole blood
How it was run: (§3)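 Male Sprague-Dawley rats, cassette dosing. Compounds were given as an iv bolus and as an oral suspension. Blood samples were taken at intervals up to 24 h, processed by protein precipitation and analysed by HPLC-MS/MS.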

Rattus norvegicus [6] = experiment: Ex vivo displacement of [3H]ketanserin from 5HT2A receptor in Sprague-Dawley rat cerebral cortex at 1 mg/kg, po by imaging analysis; format: functional
How it was run: (§4)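 Rats were dosed orally (vehicle 0.5% HPMC) and brains removed 2 h later. 14 μm coronal sections were incubated with 1 nM [3H]ketanserin in 50 mM Tris-HCl with 10 mM MgCl2, pH 7.5, for 10 min at room temperature. Nonspecific binding with 10 μM mianserin. Phosphoimager read after 7 days; occupancy measured in cortex.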

Rattus norvegicus [7] = experiment: Ex vivo displacement of [3H]pyrilamine from histamine H1 receptor in Sprague-Dawley rat cerebral cortex at 3 mg/kg, po by imaging analysis; format: functional
How it was run: (§5)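 Rats were dosed orally (vehicle 0.5% HPMC) and brains removed 2 h later. 14 μm coronal sections were incubated with 1 nM [3H]pyrilamine in 50 mM Tris-HCl, pH 7.5, for 10 min at room temperature. Nonspecific binding with 10 μM pyrilamine. Phosphoimager read after 7 days; occupancy measured in cortex.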

Rattus norvegicus [8] = experiment: Hypnotic activity in Sprague-Dawley rat assessed as rapid eye movement latency period at 3 mg/kg, po administered during active phase; format: functional; how it was run: as §2
Cytochrome P450 2C19 = Cytochrome P450 2C19 (Homo sapiens, UniProt P33261); experiment: Inhibition of human CYP2C19 transfected in bactosome expression system by spectrofluorimetry; format: ADME; how it was run: as §1
[9] = Half life in Sprague-Dawley rat at 1 mg/kg, iv and 3 mg/kg, po; format: ADME, organism-based; conditions: in vivo; how it was run: as §3
[10] = Ratio of drug level in brain to blood in Sprague-Dawley rat at 1 mg/kg, iv and 3 mg/kg, po; format: ADME, organism-based; conditions: read-out: BBR
How it was run: (§6)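 Male Sprague-Dawley rats, cassette dosing, iv bolus or oral suspension. Blood and brain levels were measured by protein precipitation and HPLC-MS/MS. Brain:blood ratio was taken from AUC0-8h after oral dosing, or at 1 h after iv dosing for one compound.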

[11] = target: Voltage-gated inwardly rectifying potassium channel KCNH2 (Homo sapiens, UniProt Q12809); experiment: Displacement of [3H]dofetilide from human ERG by scintillation proximity assay
[12] = Oral bioavailability in Sprague-Dawley rat at 3 mg/kg; format: ADME, organism-based; conditions: in vivo; how it was run: as §3
Rattus norvegicus [13] = experiment: Ex vivo displacement of [3H]pyrilamine from histamine H1 receptor in Sprague-Dawley rat cerebral cortex at 10 mg/kg, po by imaging analysis; format: functional; how it was run: as §5
Rattus norvegicus [14] = experiment: Ex vivo displacement of [3H]ketanserin from 5HT2A receptor in Sprague-Dawley rat cerebral cortex at 10 mg/kg, po by imaging analysis; format: functional; how it was run: as §4
[15] = target: 5-hydroxytryptamine receptor 2B (Homo sapiens, UniProt P41595); experiment: Antagonist activity at human 5HT2B receptor expressed in human SH-SY5Y cells by FLIPR assay
Rattus norvegicus [16] = experiment: Ex vivo displacement of [3H]ketanserin from 5HT2A receptor in Sprague-Dawley rat cerebral cortex at 3 mg/kg, po by imaging analysis; format: functional; how it was run: as §4
[17] = Volume of distribution at steady state in Sprague-Dawley rat at 1 mg/kg, iv and 3 mg/kg, po; format: ADME, organism-based; conditions: in vivo, read-out: Vdss; how it was run: as §3
Rattus norvegicus [18] = experiment: Ex vivo displacement of [3H]pyrilamine from histamine H1 receptor in Sprague-Dawley rat cerebral cortex at 1 mg/kg, po by imaging analysis; format: functional; how it was run: as §5
[19] = Plasma concentration at Tmax in Sprague-Dawley rat hypnotic model at 10 mg/kg, po administered during active phase; format: ADME, organism-based; set-up: dose 10 mg/kg, route oral
[20] = Fraction unbound in rat brain; format: ADME, tissue-based
[21] = Volume of distribution at steady state in Sprague-Dawley rat at 0.5 mg/kg, iv and 1 mg/kg, po; format: ADME, organism-based; conditions: in vivo, read-out: Vdss; how it was run: as §3
[22] = Blood clearance in Sprague-Dawley rat at 0.5 mg/kg, iv and 1 mg/kg, po; format: ADME, organism-based; conditions: whole blood; how it was run: as §3
[23] = Oral bioavailability in Sprague-Dawley rat at 1 mg/kg; format: ADME, organism-based; conditions: in vivo; how it was run: as §3
[24] = Half life in Sprague-Dawley rat at 0.5 mg/kg, iv and 1 mg/kg, po; format: ADME, organism-based; conditions: in vivo; how it was run: as §3
[25] = Ratio of drug level in brain to blood in Sprague-Dawley rat at 0.5 mg/kg, iv and 1 mg/kg, po; format: ADME, organism-based; conditions: read-out: BBR; how it was run: as §6
[26] = Cmax in Sprague-Dawley rat hypnotic model at 1 mg/kg, po administered during active phase measured after 2 hrs; format: ADME, organism-based; set-up: dose 1 mg/kg, route oral; conditions: in vivo

Chain of Cytochrome P450 2C9 (P11712 whole entry): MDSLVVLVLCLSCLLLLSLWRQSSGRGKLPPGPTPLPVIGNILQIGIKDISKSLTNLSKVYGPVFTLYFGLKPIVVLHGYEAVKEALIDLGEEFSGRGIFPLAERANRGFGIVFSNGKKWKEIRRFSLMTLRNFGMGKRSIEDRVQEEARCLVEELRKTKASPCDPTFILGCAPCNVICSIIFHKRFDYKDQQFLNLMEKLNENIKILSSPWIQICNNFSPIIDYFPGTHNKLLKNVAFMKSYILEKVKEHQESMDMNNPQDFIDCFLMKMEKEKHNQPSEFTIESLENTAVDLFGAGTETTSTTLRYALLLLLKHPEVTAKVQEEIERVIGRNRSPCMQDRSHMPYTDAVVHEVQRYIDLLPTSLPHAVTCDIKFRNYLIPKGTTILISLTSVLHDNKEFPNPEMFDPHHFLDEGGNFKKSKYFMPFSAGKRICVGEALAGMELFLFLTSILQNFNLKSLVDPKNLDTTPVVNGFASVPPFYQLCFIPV
Chain of 5-hydroxytryptamine receptor 2B (P41595 whole entry): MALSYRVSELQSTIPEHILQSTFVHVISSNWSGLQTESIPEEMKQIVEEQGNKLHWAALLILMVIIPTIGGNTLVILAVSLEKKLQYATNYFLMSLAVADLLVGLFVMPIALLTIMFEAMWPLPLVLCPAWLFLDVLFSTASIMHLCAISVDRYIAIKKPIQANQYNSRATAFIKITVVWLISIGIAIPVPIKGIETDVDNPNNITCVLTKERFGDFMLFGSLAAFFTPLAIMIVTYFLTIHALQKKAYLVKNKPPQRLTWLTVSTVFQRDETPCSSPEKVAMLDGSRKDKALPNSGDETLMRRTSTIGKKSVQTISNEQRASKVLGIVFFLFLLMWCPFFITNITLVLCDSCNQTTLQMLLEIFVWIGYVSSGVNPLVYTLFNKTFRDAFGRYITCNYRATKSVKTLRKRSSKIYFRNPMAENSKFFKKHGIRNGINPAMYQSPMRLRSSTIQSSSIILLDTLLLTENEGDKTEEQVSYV
Chain of Voltage-gated inwardly rectifying potassium channel KCNH2 (Q12809 whole entry): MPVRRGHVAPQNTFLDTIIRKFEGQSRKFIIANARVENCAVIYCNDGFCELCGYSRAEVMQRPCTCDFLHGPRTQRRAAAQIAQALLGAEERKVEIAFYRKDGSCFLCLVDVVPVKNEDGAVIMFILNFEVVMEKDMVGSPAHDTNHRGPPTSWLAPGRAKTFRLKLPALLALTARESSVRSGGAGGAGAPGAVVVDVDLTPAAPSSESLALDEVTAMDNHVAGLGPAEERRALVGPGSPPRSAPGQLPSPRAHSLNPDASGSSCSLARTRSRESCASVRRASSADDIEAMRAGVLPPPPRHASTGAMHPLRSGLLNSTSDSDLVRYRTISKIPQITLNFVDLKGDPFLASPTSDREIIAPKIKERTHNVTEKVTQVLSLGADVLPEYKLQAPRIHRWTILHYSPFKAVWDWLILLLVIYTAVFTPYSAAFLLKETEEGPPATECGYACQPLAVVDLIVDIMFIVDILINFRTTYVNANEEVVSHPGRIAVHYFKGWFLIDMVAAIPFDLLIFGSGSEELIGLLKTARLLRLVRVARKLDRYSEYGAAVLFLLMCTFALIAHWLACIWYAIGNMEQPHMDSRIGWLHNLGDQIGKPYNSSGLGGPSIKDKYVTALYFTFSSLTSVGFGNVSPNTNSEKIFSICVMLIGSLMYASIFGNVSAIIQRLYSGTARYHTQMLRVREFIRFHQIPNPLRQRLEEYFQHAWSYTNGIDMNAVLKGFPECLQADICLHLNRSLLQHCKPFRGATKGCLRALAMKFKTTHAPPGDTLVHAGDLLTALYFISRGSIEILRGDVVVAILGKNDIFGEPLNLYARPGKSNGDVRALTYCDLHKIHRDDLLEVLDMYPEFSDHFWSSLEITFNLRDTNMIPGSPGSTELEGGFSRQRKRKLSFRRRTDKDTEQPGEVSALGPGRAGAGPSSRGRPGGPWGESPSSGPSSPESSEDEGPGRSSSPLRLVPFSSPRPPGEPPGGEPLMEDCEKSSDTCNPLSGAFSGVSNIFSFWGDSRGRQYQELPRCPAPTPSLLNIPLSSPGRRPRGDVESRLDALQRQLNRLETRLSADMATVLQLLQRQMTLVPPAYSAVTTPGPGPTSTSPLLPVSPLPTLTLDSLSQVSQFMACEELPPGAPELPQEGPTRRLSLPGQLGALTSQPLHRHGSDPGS
Chain of Cytochrome P450 2C19 (P33261 whole entry): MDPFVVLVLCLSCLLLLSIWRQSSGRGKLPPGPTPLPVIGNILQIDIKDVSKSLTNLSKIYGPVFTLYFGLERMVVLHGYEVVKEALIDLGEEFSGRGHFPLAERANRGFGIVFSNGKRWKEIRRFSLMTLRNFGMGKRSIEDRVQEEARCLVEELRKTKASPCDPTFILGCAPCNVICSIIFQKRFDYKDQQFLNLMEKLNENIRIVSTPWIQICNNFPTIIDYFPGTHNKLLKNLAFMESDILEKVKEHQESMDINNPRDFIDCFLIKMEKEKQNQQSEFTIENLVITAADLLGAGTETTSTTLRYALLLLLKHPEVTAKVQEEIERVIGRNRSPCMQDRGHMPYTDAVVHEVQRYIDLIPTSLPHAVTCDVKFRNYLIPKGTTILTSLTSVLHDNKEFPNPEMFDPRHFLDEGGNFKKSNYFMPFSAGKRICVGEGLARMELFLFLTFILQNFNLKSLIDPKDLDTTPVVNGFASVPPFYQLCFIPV

O=C(O)C1CN(C2CC[C@]3(Cc4ccccc4Cc4ccccc43)C2)C1 (stereo partly specified)
IC50 (Cytochrome P450 2C9): > 10 µM | Time (Rattus norvegicus [1]): 130.5 min | Cmax [2]: 417 ng/mL | Cmax [3]: 626 ng/mL | Cmax [4]: 127 ng/mL | clearance [5]: 9 mL/min/kg | Activity (Rattus norvegicus [6]): 0.9% | Activity (Rattus norvegicus [7]): 45% | Time (Rattus norvegicus [8]): 81.6 min | IC50 (Cytochrome P450 2C19): > 10 µM | half-life [9]: 3.1 h | Kp [10]: 0.1 | IC50 [11]: > 50.1 µM | bioavailability [12]: 54% | Activity (Rattus norvegicus [13]): 66% | Activity (Rattus norvegicus [14]): 47% | Ki [15]: 0.0794 µM | Activity (Rattus norvegicus [16]): 24% | Vd [17]: 2.1 L/kg | Activity (Rattus norvegicus [18]): 16% | Cmax [19]: 1220 ng/mL | fraction unbound [20]: 0.032

O=C(O)C1CN(C2CCC3(Cc4ccccc4Oc4ccccc43)C2)C1 (stereo unspecified)
IC50 (Cytochrome P450 2C9): > 10 µM | Time (Rattus norvegicus [1]): 139.5 min | Vd [21]: 1.9 L/kg | clearance [22]: 13 mL/min/kg | bioavailability [23]: 100% | half-life [24]: 1.9 h | Time (Rattus norvegicus [8]): 77.7 min | IC50 (Cytochrome P450 2C19): > 10 µM | IC50 [11]: > 50.1 µM | Ki [15]: 0.794 µM | Kp [25]: 0.2 | fraction unbound [20]: 0.04

O=C(O)C1CCN(C2CC[C@]3(Cc4ccccc4Cc4ccccc43)C2)CC1 (stereo partly specified)
IC50 (Cytochrome P450 2C9): > 10 µM | Time (Rattus norvegicus [1]): 104 min | Vd [21]: 2.9 L/kg | Cmax [2]: 303 ng/mL | clearance [22]: 21 mL/min/kg | bioavailability [23]: 65% | Cmax [4]: 119 ng/mL | half-life [24]: 1.9 h | Activity (Rattus norvegicus [6]): 0% | Cmax [26]: 216 ng/mL | Activity (Rattus norvegicus [7]): 35% | Time (Rattus norvegicus [8]): 77.9 min | IC50 (Cytochrome P450 2C19): > 10 µM | IC50 [11]: > 63.1 µM | Activity (Rattus norvegicus [13]): 55% | Activity (Rattus norvegicus [14]): 18% | Ki [15]: 0.158 µM | Activity (Rattus norvegicus [16]): 5.6% | Kp [25]: 0.5 | Activity (Rattus norvegicus [18]): 30% | Cmax [19]: 755 ng/mL | fraction unbound [20]: 0.031
